In ChEMBL document CHEMBL4619736, “Direct modifications of the cyclic peptide Polymyxin B leading to analogues with enhanced in vitro antibacterial activity” (Bioorg Med Chem Lett, 2020):
Values after ≈ are worked out from the molar mass of the structure shown. Numbered stars: 1 amine (or outer) side, 2 acyl side, 3 side chain; on linkers, the order of the positions; unused ones are H or OH. Bridge positions count the residues as written; N and C are the ends. Square brackets hold non-standard residues; d marks the D form. Peptide text beside a SMILES is read from it. * marks the point of attachment. X2 = O=C([C@@H](Cc1ccc(-c2ccncc2)cc1)N[*:1])[*:2]; GABA(3R-Bn) = O=C(C[C@H](CN[*:1])Cc1ccccc1)[*:2]; X1 = CC[C@H](C)CCCCC(=O)*; Dab = NCC[C@H](N)C(=O)O; Dap = NC[C@H](N)C(=O)O

What was measured:
Escherichia coli [1] = assay: Antibacterial activity against Escherichia coli ATCC 25922 by CLSI based broth microdilution method; assay type: functional
Outline: (§1)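 Broth microdilution MIC per CLSI guidelines (M07-A9) in cation-adjusted Mueller-Hinton broth; panel of Gram-negative strains including clinical isolates with reduced polymyxin B susceptibility.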

Escherichia coli [2] = assay: Antibacterial activity against Escherichia coli IHMA 940398 by CLSI based broth microdilution method; assay type: functional; outline: as §1
Klebsiella pneumoniae [3] = assay: Antibacterial activity against Klebsiella pneumoniae ATCC 4352 by CLSI based broth microdilution method; assay type: functional; outline: as §1
Pseudomonas aeruginosa [4] = assay: Antibacterial activity against Pseudomonas aeruginosa ATCC 27853 by CLSI based broth microdilution method; assay type: functional; outline: as §1
Pseudomonas aeruginosa [5] = assay: Antibacterial activity against Pseudomonas aeruginosa IHMA 517175 by CLSI based broth microdilution method; assay type: functional; outline: as §1
Acinetobacter baumannii [6] = assay: Antibacterial activity against Acinetobacter baumannii NCTC 13424 by CLSI based broth microdilution method; assay type: functional; outline: as §1
Acinetobacter baumannii [7] = assay: Antibacterial activity against Acinetobacter baumannii IHMA 863866 by CLSI based broth microdilution method; assay type: functional; outline: as §1
[8] = Ratio of test compound IC50 to polymyxin B IC50 for cytotoxicity against human HK2 cells incubated for 24 hrs by resazurin blue dye based assay; assay type: cell-based; conditions: HK-2 cells, read-out: Ratio IC50
Outline: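 Confluent monolayers of human proximal tubule epithelial HK-2 cells exposed to compound for 24h at 37°C, 5% CO2; top concentration 1,000 or 3,000 μg/mL, semi-log dilutions, 9 points. Viability read with resazurin blue; log-concentration dose-response fit with bottom constrained to zero gives IC50, expressed relative to polymyxin B IC50 run in the same experiment.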

Klebsiella pneumoniae [9] = assay: Antibacterial activity against Klebsiella pneumoniae IHMA 652780 by CLSI based broth microdilution method; assay type: functional; outline: as §1

Compound | MIC (Escherichia coli [1]) [µg/mL] | MIC (Escherichia coli [2]) [µg/mL] | MIC (Klebsiella pneumoniae [3]) [µg/mL] | MIC (Pseudomonas aeruginosa [4]) [µg/mL] | MIC (Pseudomonas aeruginosa [5]) [µg/mL] | MIC (Acinetobacter baumannii [6]) [µg/mL] | MIC (Acinetobacter baumannii [7]) [µg/mL] | MIC (Klebsiella pneumoniae [9]) [µg/mL] | selectivity ratio at 24 h [8]
CC(C)C[C@@H]1CNC[C@@H](C(=O)N[C@H](C(=O)N[C@@H](CN)C(=O)N[C@H]2CCNC(=O)[C@H]([C@@H](C)O)NC(=O)[C@H](CCN)NC(=O)[C@H](CCN)NC(=O)[C@H](CC(C)C)NC(=O)[C@@H](Cc3ccc(-c4ccccc4)cc3)NC(=O)[C@H](CCN)NC2=O)[C@@H](C)O)C1 | 0.25 (≈ 0.21 µM) | 2 (≈ 1.68 µM) | 0.25 (≈ 0.21 µM) | 0.5 (≈ 0.419 µM) | 1 (≈ 0.839 µM) | 0.25 (≈ 0.21 µM) | 0.5 (≈ 0.419 µM) | 0.5 (≈ 0.419 µM) | 1.2
CC[C@H](C)CCCCC(=O)N[C@@H](CCN)C(=O)N[C@H](C(=O)N[C@@H](CCN)C(=O)N[C@H]1CCNC(=O)[C@H]([C@@H](C)O)NC(=O)[C@H](CCN)NC(=O)[C@H](CCN)NC(=O)[C@H](CC(C)C)NC(=O)[C@@H](Cc2ccc(-c3ccccc3)cc2)NC(=O)[C@H](CCN)NC1=O)[C@@H](C)O | 1 (≈ 0.781 µM) | 8 (≈ 6.25 µM) | 0.5 (≈ 0.391 µM) | 1 (≈ 0.781 µM) | 2 (≈ 1.56 µM) | 1 (≈ 0.781 µM) | 16 (≈ 12.5 µM) | 0.5 (≈ 0.391 µM) | 0.14
CC[C@H](C)CCCCC(=O)N[C@@H](CCN)C(=O)N[C@H](C(=O)N[C@@H](CCN)C(=O)N[C@H]1CCNC(=O)[C@H]([C@@H](C)O)NC(=O)[C@H](CCN)NC(=O)[C@H](CCN)NC(=O)[C@H](CC(C)C)NC(=O)[C@@H](Cc2ccc(Br)cc2)NC(=O)[C@H](CCN)NC1=O)[C@@H](C)O | 0.5 (≈ 0.39 µM) | 4 (≈ 3.12 µM) | 0.5 (≈ 0.39 µM) | 0.5 (≈ 0.39 µM) | 2 (≈ 1.56 µM) | 0.5 (≈ 0.39 µM) | 4 (≈ 3.12 µM) | 0.5 (≈ 0.39 µM) | –
CC(C)C[C@@H]1NC(=O)[C@@H](Cc2ccc(-c3ccccc3)cc2)NC(=O)[C@H](CCN)NC(=O)[C@@H](NC(=O)[C@H](CN)NC(=O)[C@@H](NC(=O)[C@@H]2CNCCN2CC(C)C)[C@@H](C)O)CCNC(=O)[C@H]([C@@H](C)O)NC(=O)[C@H](CCN)NC(=O)[C@H](CCN)NC1=O | 0.125 (≈ 0.105 µM) | 8 (≈ 6.7 µM) | 0.25 (≈ 0.209 µM) | 0.5 (≈ 0.419 µM) | 4 (≈ 3.35 µM) | 0.125 (≈ 0.105 µM) | 4 (≈ 3.35 µM) | 0.5 (≈ 0.419 µM) | 2.4
CC[C@H](C)CCCCC(=O)N[C@@H](CCN)C(=O)N[C@H](C(=O)N[C@@H](CCN)C(=O)N[C@H]1CCNC(=O)[C@H]([C@@H](C)O)NC(=O)[C@H](CCN)NC(=O)[C@H](CCN)NC(=O)[C@H](CC(C)C)NC(=O)[C@@H](Cc2ccccc2)NC(=O)[C@H](CCN)NC1=O)[C@@H](C)O (X1-[Dab]T[Dab][Dab][Dab][dF]L[Dab][Dab]T; lactam 4-C) | 0.25 (≈ 0.208 µM) | 16 (≈ 13.3 µM) | 0.125 (≈ 0.104 µM) | 0.5 (≈ 0.415 µM) | 8 (≈ 6.65 µM) | 0.25 (≈ 0.208 µM) | 32 (≈ 26.6 µM) | 4 (≈ 3.32 µM) | 1
CC[C@H](C)CCCCC(=O)N[C@@H](CCN)C(=O)N[C@H](C(=O)N[C@@H](CCN)C(=O)N[C@H]1CCNC(=O)[C@H]([C@@H](C)O)NC(=O)[C@H](CCN)NC(=O)[C@H](CCN)NC(=O)[C@H](CC(C)C)NC(=O)[C@@H](Cc2ccc(-c3ccncc3)cc2)NC(=O)[C@H](CCN)NC1=O)[C@@H](C)O (X1-[Dab]T[Dab][Dab][Dab][X2]L[Dab][Dab]T; lactam 4-C) | 1 (≈ 0.781 µM) | 32 (≈ 25 µM) | 1 (≈ 0.781 µM) | 1 (≈ 0.781 µM) | 32 (≈ 25 µM) | 2 (≈ 1.56 µM) | – | – | 0.7

The next lines start with results.

MIC (Escherichia coli [1]) [µg/mL] | MIC (Escherichia coli [2]) [µg/mL] | MIC (Klebsiella pneumoniae [3]) [µg/mL] | MIC (Pseudomonas aeruginosa [4]) [µg/mL] | MIC (Pseudomonas aeruginosa [5]) [µg/mL] | MIC (Acinetobacter baumannii [6]) [µg/mL] | MIC (Acinetobacter baumannii [7]) [µg/mL] | MIC (Klebsiella pneumoniae [9]) [µg/mL] | Compound | selectivity ratio at 24 h [8]
0.25 (≈ 0.222 µM) | 32 (≈ 28.5 µM) | 0.125 (≈ 0.111 µM) | 0.125 (≈ 0.111 µM) | 8 (≈ 7.12 µM) | 0.125 (≈ 0.111 µM) | > 64 | – | CC(C)C[C@@H]1NC(=O)[C@@H](Cc2ccccc2)NC(=O)[C@H](CCN)NC(=O)[C@@H](NC(=O)[C@H](CN)NC(=O)[C@@H](NC(=O)C[C@H](CN)Cc2ccccc2)[C@@H](C)O)CCNC(=O)[C@H]([C@@H](C)O)NC(=O)[C@H](CCN)NC(=O)[C@H](CCN)NC1=O ({GABA(3R-Bn)}-T[Dap][Dab][Dab][dF]L[Dab][Dab]T; lactam 3-C) | 12
0.5 (≈ 0.445 µM) | 8 (≈ 7.13 µM) | – | 0.5 (≈ 0.445 µM) | 2 (≈ 1.78 µM) | 0.125 (≈ 0.111 µM) | 32 (≈ 28.5 µM) | 2 (≈ 1.78 µM) | CC(C)C[C@@H]1NC(=O)[C@@H](CC2CCCCC2)NC(=O)[C@H](CCN)NC(=O)[C@@H](NC(=O)[C@H](CN)NC(=O)[C@@H](NC(=O)C[C@H](CN)C2CCCCC2)[C@@H](C)O)CCNC(=O)[C@H]([C@@H](C)O)NC(=O)[C@H](CCN)NC(=O)[C@H](CCN)NC1=O | –
0.25 (≈ 0.221 µM) | 16 (≈ 14.2 µM) | 0.06 (≈ 0.0531 µM) | 0.25 (≈ 0.221 µM) | 4 (≈ 3.54 µM) | 0.125 (≈ 0.111 µM) | 64 (≈ 56.6 µM) | 4 (≈ 3.54 µM) | CC(C)C[C@@H]1NC(=O)[C@@H](CC2CCCCC2)NC(=O)[C@H](CCN)NC(=O)[C@@H](NC(=O)[C@H](CN)NC(=O)[C@@H](NC(=O)C[C@H](CN)Cc2ccccc2)[C@@H](C)O)CCNC(=O)[C@H]([C@@H](C)O)NC(=O)[C@H](CCN)NC(=O)[C@H](CCN)NC1=O | 5.2
0.25 (≈ 0.224 µM) | 32 (≈ 28.6 µM) | 0.25 (≈ 0.224 µM) | 0.5 (≈ 0.447 µM) | 32 (≈ 28.6 µM) | 0.5 (≈ 0.447 µM) | > 64 | 16 (≈ 14.3 µM) | CC(C)C[C@@H]1NC(=O)[C@@H](Cc2ccccc2)NC(=O)[C@H](CCN)NC(=O)[C@@H](NC(=O)[C@H](CN)NC(=O)[C@@H](NC(=O)[C@@H]2CNCCN2CC(C)C)[C@@H](C)O)CCNC(=O)[C@H]([C@@H](C)O)NC(=O)[C@H](CCN)NC(=O)[C@H](CCN)NC1=O | 16.6
0.06 (≈ 0.0537 µM) | 16 (≈ 14.3 µM) | 0.125 (≈ 0.112 µM) | 0.06 (≈ 0.0537 µM) | 8 (≈ 7.17 µM) | 0.25 (≈ 0.224 µM) | > 64 | 4 (≈ 3.58 µM) | CC(C)C[C@@H]1NC(=O)[C@@H](Cc2ccccc2)NC(=O)[C@H](CCN)NC(=O)[C@@H](NC(=O)[C@H](CN)NC(=O)[C@@H](NC(=O)C[C@H](CN)C2CCCCC2)[C@@H](C)O)CCNC(=O)[C@H]([C@@H](C)O)NC(=O)[C@H](CCN)NC(=O)[C@H](CCN)NC1=O | 6.9
0.125 (≈ 0.109 µM) | 32 (≈ 28 µM) | – | 0.25 (≈ 0.218 µM) | 8 (≈ 6.99 µM) | 0.06 (≈ 0.0524 µM) | 64 (≈ 55.9 µM) | 4 (≈ 3.5 µM) | CC(C)C[C@@H]1NC(=O)[C@@H](CC2CCCCC2)NC(=O)[C@H](CCN)NC(=O)[C@@H](NC(=O)[C@H](CCN)NC(=O)[C@@H](NC(=O)C[C@H](CN)Cc2ccccc2)[C@@H](C)O)CCNC(=O)[C@H]([C@@H](C)O)NC(=O)[C@H](CCN)NC(=O)[C@H](CCN)NC1=O | 2.4
0.5 (≈ 0.413 µM) | 8 (≈ 6.61 µM) | 0.5 (≈ 0.413 µM) | 1 (≈ 0.827 µM) | 4 (≈ 3.31 µM) | 0.5 (≈ 0.413 µM) | 32 (≈ 26.5 µM) | 1 (≈ 0.827 µM) | CC[C@H](C)CCCCC(=O)N[C@@H](CCN)C(=O)N[C@H](C(=O)N[C@@H](CCN)C(=O)N[C@H]1CCNC(=O)[C@H]([C@@H](C)O)NC(=O)[C@H](CCN)NC(=O)[C@H](CCN)NC(=O)[C@H](CC(C)C)NC(=O)[C@@H](CC2CCCCC2)NC(=O)[C@H](CCN)NC1=O)[C@@H](C)O | –
